# An excerpt weighted towards active compounds, which were near 2% of everything screened.
# ZTA DNA inh: blocks Epstein-Barr virus ZTA, an EBNA-1 counter-screen; P03206; ZTA-DNA binding, fluorescence polarization; inhibition, % at 11 µM; 320,000 tested, 0.15% active; in the data active = inhibition above about 33%
# Target sequence (P03206 whole entry, looked up): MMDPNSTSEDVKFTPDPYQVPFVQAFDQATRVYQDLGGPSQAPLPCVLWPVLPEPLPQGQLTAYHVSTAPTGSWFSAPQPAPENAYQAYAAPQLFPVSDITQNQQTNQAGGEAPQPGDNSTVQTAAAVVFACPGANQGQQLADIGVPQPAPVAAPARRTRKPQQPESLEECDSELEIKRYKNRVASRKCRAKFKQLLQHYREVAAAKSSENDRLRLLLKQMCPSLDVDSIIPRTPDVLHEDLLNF
# GPR7 antag: antagonists of human GPR7 (neuropeptides B/W receptor 1). P48145. GPR7-expressing cells, fluorescence antagonist assay. inhibition, % at 4.4 µM. 290,000 tested, 1.1% active; in the data active = inhibition above about 16%, passing the limit was not always enough;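 also: cells stimulated with the agonist NPW; 0% = agonist with vehicle and 100% = vehicle without agonist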
# Target sequence (P48145 whole entry, looked up): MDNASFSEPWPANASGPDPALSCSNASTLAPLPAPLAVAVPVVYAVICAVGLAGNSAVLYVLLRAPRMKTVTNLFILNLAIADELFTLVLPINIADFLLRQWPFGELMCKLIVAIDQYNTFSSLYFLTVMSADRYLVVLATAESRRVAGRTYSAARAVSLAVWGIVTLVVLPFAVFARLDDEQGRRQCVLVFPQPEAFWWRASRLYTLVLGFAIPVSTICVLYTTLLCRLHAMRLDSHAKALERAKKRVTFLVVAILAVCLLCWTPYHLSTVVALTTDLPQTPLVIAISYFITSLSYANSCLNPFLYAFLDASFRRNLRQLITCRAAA
# EBNA-1 inhibitor: blocks EBNA-1 binding to DNA; EBNA-1 DNA binding, fluorescence polarization; inhibition, % at 14.8 µM; 300,000 tested, 0.34% active; AID 1950; in the data active = inhibition above about 28%
# DNA FID counter: counter-screen for HCV NS3 helicase inhibitors: DNA intercalator displacement. 290,000 tested, 0.17% active. AID 1845. DNA fluorescent intercalator displacement, fluorescence. inhibition, % at 7.9 µM; in the data active = inhibition above about 37%;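 also: 0% = vehicle and 100% = reference compound; higher means more ethidium bromide displaced from hairpin DNA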
# HCV NS3 hel inh: inhibitors of Hepatitis C virus NS3 helicase. NS3 helicase DNA unwinding, Cy5 molecular beacon fluorescence. inhibition, % at 10.9 µM. 290,000 tested, 0.56% active;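 active = inhibition above the mean of all tested compounds plus 3 SD, set per campaign, cut at about 35% in these data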;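 also: 0% = DMSO wells and 100% = thioflavine S control wells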
#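 Assay system: hepatitis C virus NS3 helicase domain fragment enzyme. Also added: annealed dual-labelled DNA beacon duplex, ATP-started. Timing: 1 h reaction at 25 °C, ATP-initiated. Technique: Cy5 fluorescence at 0 and 60 min, beacon hairpin quenching. Evaluation: % inhibition of unwinding. Replication: one well per compound.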
# GPR7 antag conf: confirmation of human GPR7 antagonists; shares compounds with GPR7 antag; GPR7-expressing cells, calcium fluorescence antagonist mode; inhibition, % at 4.4 µM; 2,400 tested, 52% active; AID 1952; in the data active = inhibition above about 24%;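 also: stimulated with the GPR7 agonist NPW; 0% = agonist plus vehicle and 100% = vehicle alone without agonist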
# MCHR1 antagonist: counter-screen for GPR7 antagonists: antagonists of human MCHR1; inhibition, % at 4.4 µM; MCHR1-expressing cells, fluorescence antagonist assay; shares compounds with GPR7 antag; 2,400 tested, 62% active; in the data active = inhibition above about 22%;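 also: 0% = vehicle with agonist and 100% = vehicle without agonist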
# Starred values were filed as active, the others as inactive; · = no result given.
SMILES,ZTA DNA inh,GPR7 antag,EBNA-1 inhibitor,DNA FID counter,HCV NS3 hel inh,GPR7 antag conf,MCHR1 antagonist
CCOC(=O)Nc1cc(=O)c2ccccc2o1,-5,21*,2,1,4,3,19
CCN(CC)c1ccc2cc(C(N)=O)c(=N)oc2c1,-4,-2,2,-4,16,·,·
CN(C)CCNC(=O)c1ccc(Sc2ccc(Br)cc2)c([N+](=O)[O-])c1,11,23*,-5,39*,-42,37*,42*
CCOC(=O)CCc1c(C)c2ccc(OCC)c(C)c2oc1=O,6,32*,4,-3,4,42*,30*
Cc1onc(-c2ccccc2)c1C(=O)NC1CCC(C)CC1 (stereo unspecified),13,·,·,·,·,·,·
CCOc1ccc(NC(=O)CN2C(=O)NC(C)(c3ccc(OC(F)F)cc3)C2=O)cc1 (stereo unspecified),6,75*,-13,-16,-14,81*,74*
COc1cc2c(cc1OC)C(c1cc(OC)c(OC)cc1[N+](=O)[O-])N(C(C)=O)CC2 (stereo unspecified),15,-9,8,-11,2,·,·
COc1cccc(C(=O)N2CCC(n3nccc3NC(=O)CCOc3ccccc3)CC2)c1,4,-2,8,-46,18,·,·
COc1ccc(C(=O)NC(=S)Nc2ccc3[nH]c(=O)[nH]c3c2)c(OC)c1,-16,-7,-7,-7,14,·,·
Brc1cccc(OCCn2ccnc2)c1,-19,24*,-2,7,3,9,2
CCCNS(=O)(=O)c1cccc(C(=O)OCc2cc(=O)oc3cc(OC)ccc23)c1,-1,34*,8,-23,5,33*,57*
CCOC(=O)Nc1ccccc1C(=O)Nc1cc(C)cc(C)c1,-13,-10,-4,-9,6,·,·
COc1cccc(CN(C)C(=O)c2cc(COc3ccc4ncccc4c3)on2)c1,8,33*,-2,-26,7,40*,57*
Cc1nc2c(ccc3nc(NC(=O)C4CC4)sc32)s1,2,-14,10,-8,5,·,·
CC(C)CC(=O)Nc1c(C(=O)N2CCN(Cc3ccccc3)CC2)oc2ccccc12,1,2,4,-30,-8,·,·
Cc1ccc(C2NC(=NCc3ccccc3)Nc3nc(C)cc(=O)n32)cc1 (stereo unspecified),7,26*,11,9,-11,0,11
COCCN=C1N[C@@H](c2ccc(Br)cc2)C(C(=O)OC)=C(C)N1Cc1ccccc1,-13,49*,6,20,-89,65*,41*
CC(C)(C)c1ccc(C(=O)Nc2ccc3c(c2)C(=O)NC3=O)cc1,-20,-9,-3,-4,7,·,·
CC(=O)C1=C(O)C(=O)N(CC(=O)O)C1c1ccccc1Cl (stereo unspecified),-3,-16,0,1,2,·,·
CCOC(=O)Cc1csc(NC(=O)C(C)c2ccc([N+](=O)[O-])cc2)n1 (stereo unspecified),-10,74*,-5,2,4,49*,54*
O=C(CN(C(=O)CCC(=O)Nc1nccs1)c1ccc(F)cc1)NCc1ccc(F)cc1,-9,-5,1,-37,-2,·,·
Cc1nc(Cl)sc1C(=O)Nc1ccccc1,-10,1,-2,0,0,·,·
COc1ccc(NC(=O)Cc2ccccc2)cn1,-13,-4,4,-3,0,·,·
CCOc1ccc(C(=O)Cc2ccc3oc(C(=O)O)cc3c2)c(O)c1,7,2,1,-24,15,·,·
O=C(CN1CCN(C(=O)c2ccco2)CC1)Nc1ccc(F)cc1F,-5,22,9,-8,3,·,·
SMILES,ZTA DNA inh,GPR7 antag,EBNA-1 inhibitor,DNA FID counter,HCV NS3 hel inh,GPR7 antag conf,MCHR1 antagonist
Brc1c(CSc2nnc(-c3ccco3)o2)nc2ccccn12,2,24*,15,-10,-7,10,-4
CCCCc1cc(C(=O)Cc2ccccn2)c(O)cc1O,4,-15,5,-17,-6,·,·
COc1cc(C2C(C#N)=C(N)N(N(C)C)C3=C2C(=O)CC(C)(C)C3)cc(OC)c1OC (stereo unspecified),-2,-1,-2,-22,-13,·,·
OCCNCC(O)Cn1c2ccccc2c2ccccc21 (stereo unspecified),6,17,1,14,-9,·,·
COc1ccc2[nH]c(=O)c(CN(C(=O)c3ccccn3)C3CCCCC3)cc2c1,-11,23*,-3,-31,-2,9,-11
S=C(NCC1CCCO1)N1CCN(c2nc(-c3ccc(Cl)cc3)cs2)CC1 (stereo unspecified),10,21*,-2,-6,3,58*,72*
Cc1cccc(N2CCN(CC(=O)Nc3nccs3)CC2)c1C,-13,36*,-5,-20,-4,34*,36*
CC(=O)CSc1ccc(-c2nc3ccccc3[nH]2)cn1,3,-11,10,-4,0,·,·
Nc1c(NC=O)c(=O)n(Cc2ccccc2)c(=O)n1Cc1ccccc1,4,·,2,·,·,·,·
CCn1c(CC(=O)Nc2ccc(Cl)c(Cl)c2)nnc1SCc1ccc(Cl)cc1,6,-14,-9,0,-5,·,·
COc1cc2c(C(=O)N(C)c3ccc(F)cc3)cn(C)c(=O)c2cc1OC,-6,1,-3,-20,13,·,·
CCCCc1cc(O)c(CCCC)c(O)c1,-11,93*,-1,-3,-3,93*,96*
CCc1ccc(NC(=O)c2nc(S(=O)(=O)Cc3ccccc3)ncc2Cl)cc1,18,56*,4,-24,-11,88*,103*
CC(C)Nc1ncnc2c1cnn2Cc1ccccc1Cl,-3,31,2,-14,-7,·,·
COc1ccc(-c2noc(CN3CCCCC3c3nccn3C)n2)cc1 (stereo unspecified),7,41*,3,7,2,35*,20
O=C(C(=O)N1CCN(Cc2ccccc2)CC1)c1c[nH]c2ccccc12,18,·,13,·,·,·,·
Clc1cccc(-c2nnc(SC/C=C/c3ccccc3)n2Cc2ccco2)c1,12,27*,-9,-21,-10,44*,72*
CCC(CC)c1nc(C#N)c(NCc2ccccc2)o1,-10,31*,3,-17,3,11,28*
O=C(NCC1CC1)Nc1ccccc1F,9,99*,5,-4,7,-7,14
C[C@H]1c2cccc(O)c2C(O)=C2C(=O)[C@]3(O)C(O)=C(C(N)=O)C(=O)[C@@H](N(C)C)[C@@H]3[C@@H](O)[C@@H]21,-23,·,-9,·,·,·,·
CSc1cccc(NC(=O)COC(=O)c2ccccn2)c1,-13,·,·,·,·,·,·
O=[N+]([O-])c1cccc(NC(=S)Nc2nc(-c3ccccc3Cl)cs2)c1,-6,27*,-7,9,20,42*,55*
